Compounds with a hit are over-represented: about 2.8% of the library has one in this group of screens.
eIF4E-4G inh: inhibitors of eIF4E and eIF4G interaction in translation initiation; P63073+Q04637; TR-FRET eIF4E-eIF4GI(517-606) binding, 2 h; inhibition, % at 21.7 µM; hit rate 0.37% among 220,000
Target sequence (P63073 whole entry, looked up): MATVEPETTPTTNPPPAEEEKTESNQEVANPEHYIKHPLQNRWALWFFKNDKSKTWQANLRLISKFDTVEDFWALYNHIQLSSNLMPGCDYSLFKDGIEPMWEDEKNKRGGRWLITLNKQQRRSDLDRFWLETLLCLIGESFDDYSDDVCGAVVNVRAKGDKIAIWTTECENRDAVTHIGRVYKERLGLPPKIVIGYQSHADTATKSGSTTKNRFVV
Target sequence (Q04637 whole entry, looked up): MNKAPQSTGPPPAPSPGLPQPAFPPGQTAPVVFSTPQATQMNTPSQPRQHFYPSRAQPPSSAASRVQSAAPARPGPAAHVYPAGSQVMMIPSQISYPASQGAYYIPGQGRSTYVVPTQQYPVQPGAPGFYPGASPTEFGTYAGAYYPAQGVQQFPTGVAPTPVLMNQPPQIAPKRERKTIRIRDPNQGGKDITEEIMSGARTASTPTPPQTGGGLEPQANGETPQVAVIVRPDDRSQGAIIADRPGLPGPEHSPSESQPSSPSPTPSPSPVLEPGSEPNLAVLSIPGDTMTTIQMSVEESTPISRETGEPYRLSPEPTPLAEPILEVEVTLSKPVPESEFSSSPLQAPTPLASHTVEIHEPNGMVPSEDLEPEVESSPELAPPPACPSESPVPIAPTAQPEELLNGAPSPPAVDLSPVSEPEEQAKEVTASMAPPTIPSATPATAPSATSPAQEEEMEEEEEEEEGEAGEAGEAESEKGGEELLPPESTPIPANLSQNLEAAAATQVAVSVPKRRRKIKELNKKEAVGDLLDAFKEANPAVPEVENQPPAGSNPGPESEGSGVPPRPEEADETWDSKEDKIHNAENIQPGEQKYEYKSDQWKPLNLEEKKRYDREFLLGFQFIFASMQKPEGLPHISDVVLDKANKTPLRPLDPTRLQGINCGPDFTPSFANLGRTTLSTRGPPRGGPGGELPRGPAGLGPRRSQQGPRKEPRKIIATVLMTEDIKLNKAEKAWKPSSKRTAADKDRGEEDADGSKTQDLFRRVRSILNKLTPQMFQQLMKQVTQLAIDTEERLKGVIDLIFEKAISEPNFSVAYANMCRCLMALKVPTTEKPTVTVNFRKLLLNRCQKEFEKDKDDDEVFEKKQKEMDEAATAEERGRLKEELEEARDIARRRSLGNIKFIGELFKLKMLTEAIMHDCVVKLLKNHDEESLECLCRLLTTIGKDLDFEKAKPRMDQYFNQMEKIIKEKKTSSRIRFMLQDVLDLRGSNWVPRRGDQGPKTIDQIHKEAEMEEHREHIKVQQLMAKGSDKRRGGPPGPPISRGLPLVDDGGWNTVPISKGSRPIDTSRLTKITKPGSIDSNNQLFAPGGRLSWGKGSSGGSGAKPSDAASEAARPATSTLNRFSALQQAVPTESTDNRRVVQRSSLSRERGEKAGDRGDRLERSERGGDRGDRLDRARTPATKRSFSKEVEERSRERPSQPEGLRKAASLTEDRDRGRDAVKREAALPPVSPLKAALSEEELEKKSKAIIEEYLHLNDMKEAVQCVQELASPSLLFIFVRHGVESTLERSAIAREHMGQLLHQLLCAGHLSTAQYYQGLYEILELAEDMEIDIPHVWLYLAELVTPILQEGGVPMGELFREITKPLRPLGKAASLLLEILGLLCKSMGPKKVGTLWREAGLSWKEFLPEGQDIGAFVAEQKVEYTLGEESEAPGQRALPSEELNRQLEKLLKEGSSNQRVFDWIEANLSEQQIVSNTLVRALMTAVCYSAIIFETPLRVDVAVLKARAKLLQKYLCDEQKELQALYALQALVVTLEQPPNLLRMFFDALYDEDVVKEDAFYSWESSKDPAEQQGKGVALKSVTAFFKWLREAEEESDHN
RBBP9 inh: human RBBP9 hydrolase inhibition; O75884; inhibition, % at 7.94 µM; hit rate 0.2% among 220,000; recombinant RBBP9, FP-Rh probe fluorescence polarization;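 active = inhibition above the campaign mean of all tested compounds plus 3 SD, cut at about 14% in these data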
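Test system: recombinant human RBBP9. Quantity: 2.5 µM RBBP9 dispensing solution, before mixing. Detection: FP readout at 525/598 nm. Reagent: Serine-hydrolase probe FP-Rh, 375 nM pre-mixing. Measure: % inhibition. Control set: DMSO-treated enzyme wells and wells lacking RBBP9. Buffer or medium: Tris-NaCl-Pluronic buffer, pH 8.0. Times: preincubation 30 min plus labeling 45 min at 25 °C.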
14-3-3 Bad PPI: disrupts binding of bovine 14-3-3 zeta to phospho-Bad peptide | P63103 | TR-FRET 14-3-3zeta/Dy647-pBad peptide displacement, 1 h | inhibition, % at 21.7 µM | hit rate 0.71% among 220,000 | AID 781;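 active = inhibition above about 70%, limit read from the data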
p47phox inh: inhibitors of human p47phox binding. AID 1274. inhibition, % at 24.7 µM. hit rate 0.53% among 220,000. P14598. p47phox/p22phox peptide binding, fluorescence polarization, 2 h
Wee1 stabilizer: blocks degradation of human Wee1 kinase | hit rate 1.2% among 220,000 | HeLa Luc-Wee1K328M stability, luciferase luminescence; 100% = proteasome inhibitor MG132 effect | P30291 | reporter increase, % at 5 µM;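 active = activation above the mean of all tested compounds plus 3 SD, set per screening run, cut at about 8.8% in these data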;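 also: cells exposed to compound for 20 h before luminescence read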
Wee1 degr conf: confirmation of human Wee1 degradation inhibitors | shares compounds with Wee1 stabilizer | HeLa Luc-Wee1K328M degradation, luminescence; vehicle 0%, proteasome-blocked wells 100% | activation, % at 5 µM | hit rate 4% among 1,100 | AID 1410; in the data active = activation above about 8.9%
Large screens that a line does not name were inactive (follow-up assays come after a bar, where shown); [ ] = remark or other dose.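 The calls were made as follows, unless noted: active = inhibition above about 30% (limit read from the data); inactive = the rest.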

Cc1ccc(F)c(NC(=O)/C(C#N)=C(\O)c2ccc(C(C)(C)C)cc2)c1	none
COc1cc(NC(=O)c2cc(Cl)nnc2Cl)cc(OC)c1OC	Wee1 stabilizer 10
CCCOc1ccc(-c2nnc(-c3cccs3)o2)cc1	none
O=C(Cc1ccc(Cl)cc1)Nc1ccc(S(=O)(=O)Nc2cnc3ccccc3n2)cc1	Wee1 stabilizer 12 | Wee1 degr conf inactive
CCC(=O)N1CC2(c3ccccc3)CN(C(=O)CC)CC(c3ccccc3)(C1)C2=O	Wee1 stabilizer 12 | Wee1 degr conf inactive
O=c1c(Cc2c(F)cccc2Cl)c(O)ccn1CC1CCCO1 (stereo unspecified)	Wee1 stabilizer 12 | Wee1 degr conf inactive
CN(CCOc1ccccc1)C(=O)c1cc([N+](=O)[O-])cc([N+](=O)[O-])c1	Wee1 stabilizer 17 | Wee1 degr conf inactive
O=C(CS(=O)(=O)c1ccccc1)N1CCc2ccccc21	Wee1 stabilizer 12 | Wee1 degr conf inactive
COc1cccc(OC(=O)c2cc3ccccc3oc2=O)c1	Wee1 stabilizer 15 | Wee1 degr conf inactive
c1ccc2sc(NC3=NCN(CC4CCCO4)CN3)nc2c1 (stereo unspecified)	none
COc1ccc(C(=S)Nc2ccc(N(C)C)cc2)cc1	none
CCC(C)(C)n1nnnc1C(c1ccc(O)c(OC)c1)N1CCc2ccccc2C1 (stereo unspecified)	14-3-3 Bad PPI 82
O=C(O)C1CCCN1c1ncccc1[N+](=O)[O-] (stereo unspecified)	none
Cc1cc2nc(-c3cccc(NC(=O)c4ccc(Br)o4)c3C)oc2cc1C	Wee1 stabilizer 14 | Wee1 degr conf inactive
CCCCn1c(N)c(N(CC(C)C)C(=O)CCCSc2nncs2)c(=O)[nH]c1=O	none
O=C(Nc1sc2c(c1C(=O)c1ccc(Cl)cc1)CCCC2)c1cccnc1	14-3-3 Bad PPI 71
Cc1cc2cc(CNC(=S)NC3CCCCC3)ccc2[nH]1	Wee1 stabilizer 9.9
CCc1ccc(N2CCN(C(=O)N3CCOCC3)CC2)cc1	none
COc1cccc2cc(C(C)N(CCCN3CCOCC3)C(=S)Nc3cc(C)ccc3C)oc12 (stereo unspecified)	Wee1 stabilizer 14 | Wee1 degr conf inactive
COc1ccc(-c2nnc(SCC(=O)N/N=C/c3ccccc3C(=O)O)n2-c2ccc(Cl)cc2)cc1	Wee1 stabilizer 12 | Wee1 degr conf inactive
COc1ccc(Cl)c2c1[nH]c1nc(SCc3cccnc3)nnc12	Wee1 stabilizer 13 | Wee1 degr conf inactive
COc1ccc2oc(C(=O)OCc3c(C)noc3C)c(C)c2c1	none
CC(C)c1nnc(SCC(=O)NCc2ccc3c(c2)OCO3)n1C	Wee1 stabilizer 12 | Wee1 degr conf inactive
N#Cc1cc([N+](=O)[O-])ccc1NC(=O)COC(=O)CCC1CCCCC1	none
CCNc1nc(N)nc(-c2cc(Cl)ccc2O)n1	none
O=C(Nc1nccs1)c1ccc2nccnc2c1	none (no result: eIF4E-4G inh, 14-3-3 Bad PPI)
Cc1ccc(N2C(=O)CC(Sc3nc4ccccc4o3)C2=O)cc1Cl (stereo unspecified)	none
Cc1nn(CCC(N)=O)c2nc(-c3cccs3)cc(C(F)(F)F)c12	none
O=[N+]([O-])c1ccc(Cl)c2c1C1C=CCC1C(c1ccccn1)N2 (stereo unspecified)	none
COCCNC(=O)CSc1ccccc1C(=O)O	none
COc1ccc(NC(=S)c2ccc(N(C)C)cc2)cc1	Wee1 stabilizer 13 | Wee1 degr conf inactive
O=C(Nc1nccs1)c1cc(-c2ccccc2)nc2ccccc12	none
CCCC(c1nnnn1Cc1ccco1)N1CCC(C(N)=O)CC1 (stereo unspecified)	14-3-3 Bad PPI 71
CCCCNc1nc(N)nc(-c2cc(Cl)ccc2O)n1	Wee1 stabilizer 14 | Wee1 degr conf inactive
O=[N+]([O-])c1cnn(-c2nc(-c3ccccc3)cc(C(F)(F)F)n2)c1	none
O=C(c1ccccc1)c1ccc(O)cc1O	none
O=C(Oc1ccc(N(Cc2cccs2)C2=NS(=O)(=O)c3ccccc32)cc1)c1ccccc1F	none
O=C(Nc1ccc(C(=O)Oc2ccccc2)c(O)c1)c1ccccc1	none
Cc1ccc(/C=C/C(=O)OCc2nc(N)nc(Nc3ccccc3C)n2)o1	Wee1 stabilizer 13 | Wee1 degr conf inactive
COC(=O)CC1=NN(c2ccc(OC)cc2)C(=O)C1	Wee1 stabilizer 12 | Wee1 degr conf inactive
O=C(NCC1CCCO1)C(c1cccnc1)N(C(=O)Cc1cccs1)c1ccccc1 (stereo unspecified)	Wee1 stabilizer 17 | Wee1 degr conf inactive
CCC1CCC(NC(=O)Nc2cccc(OC)c2)CC1 (stereo unspecified)	Wee1 stabilizer 16 | Wee1 degr conf inactive
Nc1nc(-c2ccc3c(c2)NC(=O)CO3)cs1	14-3-3 Bad PPI 78
COc1ccc(C2=NN(C(=O)CN3CCCCC3)C(c3ccc(OC)cc3)C2)cc1 (stereo unspecified)	Wee1 stabilizer 13 | Wee1 degr conf inactive
O=[N+]([O-])c1ccccc1/C=N/n1c(C(F)(F)F)n[nH]c1=S	Wee1 stabilizer 12 | Wee1 degr conf inactive
CCOC(=O)C(CCCP(=O)(c1ccccc1)c1ccccc1)(NC(C)=O)C(=O)OCC	none
CCOC(=O)C1=C(C)NC(=S)NC1/C=C/c1ccccc1 (stereo unspecified)	Wee1 stabilizer 16 | Wee1 degr conf inactive
Cc1ccc(NC(=O)CN2CCN(CCN=CC3=C(O)CC(c4ccccc4)CC3=O)CC2)cc1 (stereo unspecified)	none
CCOCCCn1c(=N)c(C(N)=S)cc2c(=O)n3cccc(C)c3nc21	none
COc1cccc(NC(=O)c2cc(Cl)nnc2Cl)c1	none
COc1ccc2cc3c(N)nn(C(=O)c4ccc(F)cc4)c3nc2c1	none
COc1cc(OC)nc(NC(=O)COC(=O)c2cccc(Cl)c2)n1	none
C=CCNC(=S)NNc1nc(Nc2ccccc2)nc(N2CCCCC2)n1	Wee1 stabilizer 11 | Wee1 degr conf inactive
CCOC(=O)c1ccccc1NC(=S)N1CC(C)CC(C)C1 (stereo unspecified)	Wee1 stabilizer 15 | Wee1 degr conf inactive
CN(C)c1ccc(-c2nnc(-c3cccs3)o2)cc1	Wee1 stabilizer 15 | Wee1 degr conf inactive
CCCc1nc2ccccc2[nH]1	none
CCc1nnc(NS(=O)(=O)c2ccc(NC(=S)NC(=O)/C=C/c3ccc(C(C)C)cc3)cc2)s1	eIF4E-4G inh 64[fluorescence artefact?]
Cc1ccc(Nc2ncnc3ccccc23)cc1	none
CCOC(=O)C1CCN(C(=O)c2oc3ccc(S(=O)(=O)N4CC(C)CC(C)C4)cc3c2C)CC1 (stereo unspecified)	Wee1 stabilizer 11 | Wee1 degr conf inactive
COc1cc(C(=O)NCc2nnc(SCC(=O)Nc3nc4ccccc4s3)o2)cc(OC)c1OC	Wee1 stabilizer 12 | Wee1 degr conf inactive

Source: PubChem (several laboratories)
